For two compounds, Ki results are on record in ChEMBL document CHEMBL1151739, “Probes for narcotic receptor mediated phenomena. 37. Synthesis and opioid binding affinity of the final pair of oxide-bridged phenylmorphans, the ortho- and para-b-isomers and their N-phenethyl analogues, and the synthesis of the N-phenethyl analogues of the ortho- and para-d-isomers” (J Med Chem, 2008).

Assay [1] addresses T1, Mu-type opioid receptor (Homo sapiens, UniProt P35372). In words: Binding affinity to mu opioid receptor.
Assay [2] has as its target Kappa-type opioid receptor (Homo sapiens, UniProt P41145). In words: Displacement of [125I]IOXY from human recombinant kappa opioid receptor expressed in CHO cells. The class given is cell-based. The procedure, abridged:
(§1)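 Radioligand displacement run in CHO cells stably transfected to express the μ-, δ- or κ-opioid receptor, each receptor in its own line. The method follows the authors' earlier procedure. Each value comes from n=3 determinations.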
(In general: In a radioligand displacement assay an active substance lowers the binding of a labelled ligand.)

The target of assay [3] is T1, Mu-type opioid receptor. Put plainly: Displacement of [125I]IOXY from human recombinant mu opioid receptor expressed in CHO cells. The class given is cell-based. The procedure, abridged:
as §1

For assay [4], the target named is Delta-type opioid receptor (Homo sapiens, UniProt P41143). In words: Displacement of [125I]IOXY from human recombinant delta opioid receptor expressed in CHO cells. The class given is cell-based. The procedure, abridged:
as §1

T1 sequence (P35372 whole entry): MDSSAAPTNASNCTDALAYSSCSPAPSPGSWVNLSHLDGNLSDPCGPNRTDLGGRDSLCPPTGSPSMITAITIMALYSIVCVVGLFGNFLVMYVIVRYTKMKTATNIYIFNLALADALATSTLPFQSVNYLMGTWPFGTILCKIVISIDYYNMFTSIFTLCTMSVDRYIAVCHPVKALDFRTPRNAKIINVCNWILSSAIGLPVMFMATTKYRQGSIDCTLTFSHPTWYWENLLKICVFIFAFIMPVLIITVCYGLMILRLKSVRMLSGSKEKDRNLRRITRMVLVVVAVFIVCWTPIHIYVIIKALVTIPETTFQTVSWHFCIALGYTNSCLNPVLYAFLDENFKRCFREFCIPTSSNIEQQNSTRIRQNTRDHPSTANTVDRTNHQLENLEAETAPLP
Kappa-type opioid receptor, sequence (P41145 whole entry): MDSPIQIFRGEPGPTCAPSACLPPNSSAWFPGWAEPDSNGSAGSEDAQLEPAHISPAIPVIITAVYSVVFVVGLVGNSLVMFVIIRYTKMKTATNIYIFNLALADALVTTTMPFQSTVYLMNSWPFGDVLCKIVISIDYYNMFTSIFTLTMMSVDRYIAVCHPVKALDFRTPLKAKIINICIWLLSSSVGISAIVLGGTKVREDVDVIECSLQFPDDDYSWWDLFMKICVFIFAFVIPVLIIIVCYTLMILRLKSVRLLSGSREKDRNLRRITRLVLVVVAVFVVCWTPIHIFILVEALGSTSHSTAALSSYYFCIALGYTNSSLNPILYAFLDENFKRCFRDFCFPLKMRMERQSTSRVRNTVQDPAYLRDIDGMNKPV
Delta-type opioid receptor, sequence (P41143 whole entry): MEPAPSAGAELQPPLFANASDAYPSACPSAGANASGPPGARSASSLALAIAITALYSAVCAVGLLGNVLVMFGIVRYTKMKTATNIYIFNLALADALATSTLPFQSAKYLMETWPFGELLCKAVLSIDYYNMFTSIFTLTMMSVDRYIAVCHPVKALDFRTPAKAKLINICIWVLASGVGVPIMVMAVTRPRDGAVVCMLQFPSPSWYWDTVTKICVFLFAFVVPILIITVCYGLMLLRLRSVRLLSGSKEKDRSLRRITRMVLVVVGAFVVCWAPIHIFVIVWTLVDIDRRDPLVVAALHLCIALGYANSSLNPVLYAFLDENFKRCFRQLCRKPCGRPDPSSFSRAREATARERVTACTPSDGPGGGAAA

Consider `Oc1cccc2c1O[C@@H]1[C@@H]3CCC[C@]21CCN3CCc1ccccc1`, for which, in assay [1], the Ki (as a rule, the dissociation constant of the complex between target and ligand, obtained from inhibition or displacement) worked out at 7 nM.

In the case of `Oc1ccc2c(c1)[C@]13CCC[C@H](C1)N(CCc1ccccc1)C[C@@H]3O2` (relative stereo), the Ki in assay [2] turned out to be 560 nM; in assay [3] it was 1220 nM; in assay [4], 2530 nM.
